This is an account of results in BindingDB's records for doi:10.1021/jm00012a002 (Tosoh, 1995).

SMILES strings stand for the structures.

The target of assay [1] is HIV-1 RT (reverse transcriptase). Nature of the assay: Inhibitory effect on HIV-1 RT activity using template primer,poly (rA)-oligo (dT). The method, boiled down: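 Recombinant HIV-1 reverse transcriptase with poly(rA)-oligo(dT) as template-primer; IC50 is the 50% inhibition concentration, given as the mean of at least two separate experiments.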
Assay [2] is described as follows: Inhibitory effect on HIV-1 RT activity using template primer,poly (rC)-oligo (dG).

Take `CC(=O)c1ccc(C)cc1N[C@H](C(N)=O)c1c(Cl)cccc1Cl`: it took 16 µM to reach half-maximal inhibition in assay [1] (IC50). Still for that read-out and setting: then `CCCCN(C)C(=O)Oc1nsnc1-c1c(Cl)cccc1Cl` [Butyl-methyl-carbamic acid 4-(2,6-dichloro-phenyl)-[1,2,5]thiadiazol-3-yl ester], with 12 µM. On to `CCN(C)C(=O)Oc1nsnc1-c1c(Cl)cccc1Cl` [Ethyl-methyl-carbamic acid 4-(2,6-dichloro-phenyl)-[1,2,5]thiadiazol-3-yl ester], for which the IC50 (usually the concentration that gives 50% inhibition) in assay [1] was 3.4 µM; in assay [2], 0.3 µM.

Consider `CCCN(C)C(=O)Oc1nsnc1-c1c(Cl)cccc1Cl` [Methyl-propyl-carbamic acid 4-(2,6-dichloro-phenyl)-[1,2,5]thiadiazol-3-yl ester], for which the IC50 was 5.8 µM in assay [1] and 0.8 µM in assay [2].
